We go through nine compounds from publication PMC3787694 (Biochimica et biophysica acta, 2010).

Where a name gives a salt, the structure may show the parent alone. Read-outs that look alike come from different tables or passages of the source. Where only a bound is given, the exact number is not on record here.

The target in experiment [1] is human fetal muscle AChR (α1β1γδ) in TE671 cells (Homo sapiens, UniProt P02708+P07510+P11230+Q07001). The format is cell-based.
The target of experiment [2] is T1, Torpedo AChR (immobilized) (Tetronarce californica, UniProt P02710+P02712+P02714+P02718). Description: Binding kinetics by non-linear chromatography on CMAC-Torpedo AChR column. As to conditions: for Kd: Ka; for koff: 20 °C; for ΔG^20: Eq. (4); for kon: kon=koff·Ka.
T1 sequence (P02718 22-522): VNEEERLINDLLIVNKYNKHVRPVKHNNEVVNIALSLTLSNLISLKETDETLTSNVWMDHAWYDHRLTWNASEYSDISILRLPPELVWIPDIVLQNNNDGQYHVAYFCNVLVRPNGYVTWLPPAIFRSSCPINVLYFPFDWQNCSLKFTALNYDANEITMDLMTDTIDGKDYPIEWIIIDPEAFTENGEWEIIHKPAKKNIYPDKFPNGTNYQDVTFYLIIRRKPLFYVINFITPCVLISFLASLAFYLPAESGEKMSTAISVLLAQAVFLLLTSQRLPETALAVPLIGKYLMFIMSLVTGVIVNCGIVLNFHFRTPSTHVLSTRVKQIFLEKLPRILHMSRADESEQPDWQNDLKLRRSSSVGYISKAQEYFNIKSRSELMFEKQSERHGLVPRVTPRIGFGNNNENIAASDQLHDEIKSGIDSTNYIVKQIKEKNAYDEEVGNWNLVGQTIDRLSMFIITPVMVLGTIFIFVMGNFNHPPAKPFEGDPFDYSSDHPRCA
T1 sequence (P02712 25-493): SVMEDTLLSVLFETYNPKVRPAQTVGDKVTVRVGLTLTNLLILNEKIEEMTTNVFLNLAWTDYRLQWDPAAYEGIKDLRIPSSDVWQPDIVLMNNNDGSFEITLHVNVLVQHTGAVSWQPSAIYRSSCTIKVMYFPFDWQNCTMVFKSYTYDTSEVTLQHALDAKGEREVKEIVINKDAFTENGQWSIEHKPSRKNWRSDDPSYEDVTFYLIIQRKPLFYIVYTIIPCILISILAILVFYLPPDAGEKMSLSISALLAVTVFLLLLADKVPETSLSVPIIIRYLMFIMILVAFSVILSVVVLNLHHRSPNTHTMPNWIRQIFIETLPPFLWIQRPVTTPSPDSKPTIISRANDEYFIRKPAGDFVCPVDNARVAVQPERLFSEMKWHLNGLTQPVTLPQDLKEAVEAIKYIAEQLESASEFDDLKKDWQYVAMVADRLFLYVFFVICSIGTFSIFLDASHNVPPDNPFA
T1 sequence (P02714 18-506): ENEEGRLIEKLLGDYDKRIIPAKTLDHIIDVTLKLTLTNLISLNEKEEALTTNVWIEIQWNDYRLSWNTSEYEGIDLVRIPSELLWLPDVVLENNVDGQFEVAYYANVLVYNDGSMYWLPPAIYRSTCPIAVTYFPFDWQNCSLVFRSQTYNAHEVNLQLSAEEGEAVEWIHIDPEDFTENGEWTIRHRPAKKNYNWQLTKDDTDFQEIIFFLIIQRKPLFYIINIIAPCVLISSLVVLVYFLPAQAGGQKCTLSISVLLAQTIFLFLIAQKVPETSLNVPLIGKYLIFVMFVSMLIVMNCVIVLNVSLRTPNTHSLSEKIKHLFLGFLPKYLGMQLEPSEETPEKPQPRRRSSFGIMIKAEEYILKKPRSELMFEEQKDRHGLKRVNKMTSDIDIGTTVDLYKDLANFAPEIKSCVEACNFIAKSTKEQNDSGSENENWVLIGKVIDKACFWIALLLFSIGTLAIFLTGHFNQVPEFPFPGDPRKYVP
T1 sequence (P02710 25-461): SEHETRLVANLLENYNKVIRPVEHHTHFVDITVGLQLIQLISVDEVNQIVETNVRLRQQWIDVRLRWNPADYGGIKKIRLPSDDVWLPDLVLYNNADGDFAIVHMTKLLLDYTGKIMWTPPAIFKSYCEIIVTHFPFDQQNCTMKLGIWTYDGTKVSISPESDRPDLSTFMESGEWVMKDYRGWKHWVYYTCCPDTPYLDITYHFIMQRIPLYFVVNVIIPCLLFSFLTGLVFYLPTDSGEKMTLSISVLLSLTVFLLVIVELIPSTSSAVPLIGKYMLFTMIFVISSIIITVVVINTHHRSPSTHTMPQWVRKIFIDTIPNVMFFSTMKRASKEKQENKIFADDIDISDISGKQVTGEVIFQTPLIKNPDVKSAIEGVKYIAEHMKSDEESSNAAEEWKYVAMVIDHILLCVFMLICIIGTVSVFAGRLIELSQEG
Experiment [3] has as its system α3β4 AChR. The following applies: cited from earlier work.
Experiment [4] has as its target Torpedo AChR ion channel ([3H]ibogaine site) (Tetronarce californica, UniProt P02710+P02712+P02714+P02718). The experiment can be described thus: [3H]ibogaine competition binding to Torpedo AChRs.
Experiment [5] concerns α4β2 AChR. The following applies: read-out: inhibitory potency; cited from earlier work.
The target in experiment [6] is T2, Torpedo AChR (Tetronarce californica, UniProt P02710+P02712+P02714+P02718). Description: biochemical. The experiment is classed as binding. As to conditions: for apparent nH: [3H]cytisine binding enhancement; for fractional occupancy (θ): calculated with Eq. (2).
T2 sequence (P02710 25-461): as above
T2 sequence (P02712 25-493): as the sequence (P02712 25-493) above
T2 sequence (P02714 18-506): as the sequence (P02714 18-506) above
T2 sequence (P02718 22-522): as the sequence (P02718 22-522) above
The target of experiment [7] is T1, Torpedo AChR (immobilized). The experiment can be described thus: Thermodynamic parameters by non-linear chromatography. The format is binding. The following applies: for Ea (drug dissociation): Arrhenius plot; for ΔG^20: Eq. (8), 293K; for ΔH^+: Eq. (10); for ΔH°: van't Hoff 10-25 °C.
The target of experiment [8] is T2, Torpedo AChR. The experiment can be described thus: Equilibrium binding of [3H]18-MC to Torpedo AChR native membranes. In outline:
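[3H]18-MC plus unlabelled ligand was added at 0.07–1.2 μM for 2 h at RT, then filtered. Nonspecific binding was measured with 100 μM unlabelled ligand. Kd was taken from the Rosenthal-Scatchard slope and sites/AChR from its x-intercept.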

Experiment [9] has as its target Torpedo AChR ion channel ([3H]18-MC site) (Tetronarce californica, UniProt P02710+P02712+P02714+P02718). The format is binding. The following applies: for Ki / nH / ΔG: [3H]18-MC; for ΔG: 298K.
Experiment [10] deals with Torpedo AChR ion channel ([3H]TCP site) (Tetronarce californica, UniProt P02710+P02712+P02714+P02718). The experiment can be described thus: [3H]TCP competition binding to Torpedo AChRs in different conformational states. The following applies: for Ki / nH / ΔG: [3H]TCP; for ΔG: 298K.
Sequence of Torpedo AChR ion channel ([3H]TCP site) (P02710 25-461): as the sequence (P02710 25-461) above
Sequence of Torpedo AChR ion channel ([3H]TCP site) (P02712 25-493): as the sequence (P02712 25-493) above
Sequence of Torpedo AChR ion channel ([3H]TCP site) (P02714 18-506): as the sequence (P02714 18-506) above
Sequence of Torpedo AChR ion channel ([3H]TCP site) (P02718 22-522): as the sequence (P02718 22-522) above
The target in experiment [11] is Torpedo AChR. As to conditions: cited from earlier work.
Experiment [12] deals with AChR. As to conditions: cited from earlier work.
For experiment [13], the target named is Torpedo AChR. The following applies: cited from earlier work. The source holds these as a separate data set.
Setting [14] is: 5 min pre-incubation IC50 comparison.
Where [15] appears, read: epibatidine treated column (desensitized state).
Where [16] appears, read: α-BTx treated column (resting state).

Sequence of human fetal muscle AChR (α1β1γδ) in TE671 cells (P02708 21-457): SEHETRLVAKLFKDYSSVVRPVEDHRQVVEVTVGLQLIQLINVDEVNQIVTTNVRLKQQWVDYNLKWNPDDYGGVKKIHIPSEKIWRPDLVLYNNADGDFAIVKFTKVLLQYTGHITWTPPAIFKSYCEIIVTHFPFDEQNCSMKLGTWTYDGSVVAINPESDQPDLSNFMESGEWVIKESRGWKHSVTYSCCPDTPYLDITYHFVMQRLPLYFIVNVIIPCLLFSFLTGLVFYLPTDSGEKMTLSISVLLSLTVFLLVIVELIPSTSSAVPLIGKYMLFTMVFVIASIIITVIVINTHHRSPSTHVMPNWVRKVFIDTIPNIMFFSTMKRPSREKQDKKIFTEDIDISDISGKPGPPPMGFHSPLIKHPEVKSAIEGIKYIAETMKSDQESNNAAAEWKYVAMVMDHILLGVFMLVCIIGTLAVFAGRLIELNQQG
Sequence of human fetal muscle AChR (α1β1γδ) in TE671 cells (Q07001 22-517): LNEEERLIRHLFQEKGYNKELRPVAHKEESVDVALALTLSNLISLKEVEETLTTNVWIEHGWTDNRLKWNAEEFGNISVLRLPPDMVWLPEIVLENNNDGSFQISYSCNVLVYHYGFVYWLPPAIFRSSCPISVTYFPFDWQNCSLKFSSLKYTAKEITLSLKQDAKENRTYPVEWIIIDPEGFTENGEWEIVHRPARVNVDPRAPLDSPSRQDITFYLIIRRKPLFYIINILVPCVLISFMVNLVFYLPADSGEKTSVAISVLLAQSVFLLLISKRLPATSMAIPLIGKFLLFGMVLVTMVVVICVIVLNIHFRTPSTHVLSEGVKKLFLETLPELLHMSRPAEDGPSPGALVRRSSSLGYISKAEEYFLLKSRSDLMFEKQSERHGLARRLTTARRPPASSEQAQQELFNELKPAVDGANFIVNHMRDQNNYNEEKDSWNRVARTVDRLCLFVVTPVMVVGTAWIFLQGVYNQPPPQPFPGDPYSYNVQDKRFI
Sequence of human fetal muscle AChR (α1β1γδ) in TE671 cells (P11230 24-501): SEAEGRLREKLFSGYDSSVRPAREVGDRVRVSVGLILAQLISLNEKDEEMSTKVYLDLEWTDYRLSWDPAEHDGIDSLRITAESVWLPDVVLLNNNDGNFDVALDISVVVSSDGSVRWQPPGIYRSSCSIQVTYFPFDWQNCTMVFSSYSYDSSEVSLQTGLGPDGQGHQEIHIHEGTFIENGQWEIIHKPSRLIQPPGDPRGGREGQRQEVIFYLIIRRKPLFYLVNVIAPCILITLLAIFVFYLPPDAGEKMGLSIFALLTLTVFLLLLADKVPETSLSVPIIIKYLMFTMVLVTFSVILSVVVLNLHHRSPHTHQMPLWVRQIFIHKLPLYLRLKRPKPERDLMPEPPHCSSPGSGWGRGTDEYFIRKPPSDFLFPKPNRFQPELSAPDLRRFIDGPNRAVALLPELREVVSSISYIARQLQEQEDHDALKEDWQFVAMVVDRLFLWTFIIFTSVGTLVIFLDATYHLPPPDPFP
Sequence of human fetal muscle AChR (α1β1γδ) in TE671 cells (P07510 23-517): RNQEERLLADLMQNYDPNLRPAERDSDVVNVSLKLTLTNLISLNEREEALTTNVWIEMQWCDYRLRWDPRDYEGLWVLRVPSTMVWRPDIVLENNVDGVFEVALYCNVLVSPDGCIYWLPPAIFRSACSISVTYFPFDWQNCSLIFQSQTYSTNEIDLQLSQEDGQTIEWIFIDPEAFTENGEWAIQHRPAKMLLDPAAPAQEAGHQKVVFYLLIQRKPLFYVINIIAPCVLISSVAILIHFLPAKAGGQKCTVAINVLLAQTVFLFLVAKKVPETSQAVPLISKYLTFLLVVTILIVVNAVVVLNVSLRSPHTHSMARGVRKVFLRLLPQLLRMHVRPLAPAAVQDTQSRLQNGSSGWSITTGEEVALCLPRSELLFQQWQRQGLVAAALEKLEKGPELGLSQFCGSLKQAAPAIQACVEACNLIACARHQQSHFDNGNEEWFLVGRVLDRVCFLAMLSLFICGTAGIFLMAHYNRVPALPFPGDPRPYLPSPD
Sequence of Torpedo AChR ion channel ([3H]18-MC site) (P02710 25-461): as the sequence (P02710 25-461) above
Sequence of Torpedo AChR ion channel ([3H]18-MC site) (P02712 25-493): as the sequence (P02712 25-493) above
Sequence of Torpedo AChR ion channel ([3H]18-MC site) (P02714 18-506): as the sequence (P02714 18-506) above
Sequence of Torpedo AChR ion channel ([3H]18-MC site) (P02718 22-522): as the sequence (P02718 22-522) above
Sequence of Torpedo AChR ion channel ([3H]ibogaine site) (P02710 25-461): as the sequence (P02710 25-461) above
Sequence of Torpedo AChR ion channel ([3H]ibogaine site) (P02712 25-493): as the sequence (P02712 25-493) above
Sequence of Torpedo AChR ion channel ([3H]ibogaine site) (P02714 18-506): as the sequence (P02714 18-506) above
Sequence of Torpedo AChR ion channel ([3H]ibogaine site) (P02718 22-522): as the sequence (P02718 22-522) above

Take `Clc1ccc(C2CC3CCC2N3)cn1` (racemic) [(±)-epibatidine, reference compound]: the nH of activation in [1] (agonist activation) is given as 1.23 ±0.06.

Consider `COCC[C@H]1CC2CN3CCc4c([nH]c5ccccc45)[C@](C(=O)OC)(C2)[C@H]13` [18-MC, 18-methoxycoronaridine], for which the “increase of potency by longer pre-incubation periods” value in experiment [1] (4 or 24 h vs 5 min pre-incubation) was about 2 fold. The “fold more potent than PCP” value in [1] (setting [14]) was about 4 fold. Besides, the “fold more potent than ibogaine” value in experiment [1] (setting [14]) is on record as about 2 fold. The “nH (Hill coefficient)” value is on record as 1.56 ±0.15 in [1] (pre-incubation 5 min), 1.90 ±0.20 in experiment [1] (pre-incubation 240 min) and 1.61 ±0.13 in [1] (pre-incubation 1440 min). Further, the “manner of inhibition of hα1β1γδ AChR” value in experiment [1] (pre-treatment with 1, 10 and 100 μM) is “dose dependent and noncompetitive manner”. The Kd (as a rule, a measure of binding affinity in units of concentration) is 0.337 µM in experiment [2] (setting [15]), 0.885 µM in experiment [2] (setting [16]) and 0.23 ± 0.04 µM in experiment [8]. Also, the off-rate constant (koff) – broadly, the first-order rate constant of dissociation – in [2] (setting [15]) was determined as 0.077 ± 0.001 s⁻¹; in [2] (setting [16]), 0.109 ± 0.005 s⁻¹. The “ΔG^20” value in [2] (setting [15]) is -8.68 ± 0.024 kcal/mol; in experiment [2] (setting [16]) it was -8.1 ± 0.024 kcal/mol; in experiment [7] (setting [15]) it was -8.68 ± 0.335 kcal/mol; in [7] (setting [16]), -8.13 ± 0.335 kcal/mol. Further, the on-rate (kon) (usually the second-order rate constant of association) in [2] (setting [15]) was 228000 ± 3000 M⁻¹ s⁻¹; in experiment [2] (setting [16]) it was 123000 ± 2000 M⁻¹ s⁻¹. In addition, the IC50 in experiment [3] is 0.75 to 0.9 µM; in experiment [5], over 20 µM. The inhibition constant Ki (as a rule, the equilibrium dissociation constant of an inhibitor or competing ligand from its target) amounted to 0.61 ± 0.08 µM in experiment [4]; 0.47 ± 0.03 µM in [9] (desensitized/CCh-bound state); 1 ± 0.1 µM in experiment [9] (resting/α-BTx-bound state); 0.17 ± 0.01 µM in experiment [10] (desensitized/CCh-bound state); 1.4 ± 0.1 µM in experiment [10] (resting/α-BTx-bound state). For the same compound, the nH in experiment [4] ([3H]ibogaine, desensitized/CCh-bound state) came out at 1.02 ±0.13; in [9] (desensitized/CCh-bound state), 1.02 ±0.06; in [9] (resting/α-BTx-bound state), 0.70 ± 0.05; in experiment [10] (desensitized/CCh-bound state), 1.11 ±0.07; in experiment [10] (resting/α-BTx-bound state) it was 0.89 ± 0.06. Also, the ΔG in experiment [4] ([3H]ibogaine, desensitized/CCh-bound state, 298K) is -8.48 ± 0.072 kcal/mol; in experiment [9] (desensitized/CCh-bound state) it was -8.63 ± 0.048 kcal/mol; in [9] (resting/α-BTx-bound state), -8.2 ± 0.072 kcal/mol; in experiment [10] (desensitized/CCh-bound state), -9.23 ± 0.024 kcal/mol; in [10] (resting/α-BTx-bound state) it was -7.98 ± 0.048 kcal/mol. Besides, in [4] (both conformational states (so in the source)), the “inhibition of the specific binding of [3H]ibogaine” value is about 100%. Besides, in experiment [6], the EC50 (as a rule, the midpoint of the concentration-response curve) stood at 0.3 ± 0.1 µM. For the same compound, in [6], the “fold more potent than ibogaine to induce AChR desensitization” value is listed as about 90 fold. Also, the “apparent nH” value in [6] was 0.81±0.20. Further, the “enthalpic contribution relative to the entropic contribution” value in experiment [7] (desensitized AChR) is “more than 2 fold”. Besides, the entries for the “−TΔS°” value in [7] (setting [15]) and in experiment [7] (setting [16]) were -2.68 ± 0.287 kcal/mol and -3.7 ± 0.263 kcal/mol, respectively. In addition, the “Ea (drug dissociation)” value in experiment [7] (setting [15]) stood at 5.35 ± 0.359 kcal/mol; in experiment [7] (setting [16]), 3.92 ± 0.17 kcal/mol. Further, the “ΔH^+” value was determined as 4.78 ± 0.359 kcal/mol in [7] (setting [15]) and 3.32 ± 0.17 kcal/mol in experiment [7] (setting [16]). For the same compound, the “ΔH°” value in experiment [7] (setting [15]) was -5.98 ± 0.263 kcal/mol; in [7] (setting [16]) it was -4.42 ± 0.263 kcal/mol. Besides, in [9] ([3H]18-MC competition), the “fold higher affinity for the desensitized AChR compared to the resting AChR” value is listed as about 2 fold. Also, in [10] ([3H]TCP binding site), the “fold higher affinity in the desensitized AChR than in the resting AChR” value is about 8 fold. Also, the “inhibition of the specific binding of [3H]TCP” value in [10] (both conformational states) was about 100%.

In the case of `c1ccc(C2(N3CCCCC3)CCCCC2)cc1` [PCP, phencyclidine], the “nH (Hill coefficient)” value in experiment [1] (pre-incubation 5 min) was found to be 2.30 ±0.04. Further, in experiment [9] (desensitized/CCh-bound state), the Ki worked out at 0.41 ± 0.03 µM, the nH amounted to 0.76 ± 0.03 and the ΔG is -8.7 ± 0.024 kcal/mol. In experiment [9] (resting/α-BTx-bound state), this compound displayed an inhibitory constant (Ki) of 0.73 ± 0.05 µM, a nH of 0.88 ± 0.05 and a ΔG of -8.37 ± 0.048 kcal/mol. The “inhibition of the specific binding of [3H]18-MC” value in experiment [9] (both conformational states) was about 100%.

Regarding `c1csc(C2(N3CCCCC3)CCCCC2)c1` [[^3H]TCP, [Piperidyl-3,4-^3H(N)]-(N-(1-(2 thienyl)cyclohexyl)-3,4-piperidine)], the Kd in experiment [11] (desensitized state) is 0.25 µM; in experiment [11] (resting state), 0.83 µM.

Regarding `[3H]c1cc([3H])c(=O)n2c1[C@H]1CNC[C@H](C1)C2` [[^3H]cytisine, [^3H]cytisine hydrochloride, reference compound], the “fractional occupancy (θ)” value in [6] (bound to the desensitized AChR, 7.7 nM) is on record as about 0.017%; in [6] (bound to the resting AChR, nH = 1, 7.7 nM), about 0.005%.

For the compound `O=c1cccc2n1C[C@@H]1CNC[C@H]2C1` [cytisine], the Ki in experiment [12] (desensitized state) is 0.45 µM; in [12] (resting state), 1.6 µM.

In the case of “[^3H]18-Methoxycoronaridine [[^3H]18-MC]”, the stoichiometric ratio in experiment [8] (desensitized/CCh-bound state) stood at 0.86 ± 0.13 binding sites/AChR. In addition, the dissociation constant (Kd) in experiment [8] (desensitized/CCh-bound state (1 mM CCh), Rosenthal-Scatchard plot) is 0.23 µM.

Turning to [^3H]Ibogaine, the Kd in [13] is 5.4 µM.

With ibogaine, the “nH (Hill coefficient)” value in experiment [1] (pre-incubation 5 min) is 2.00 ±0.29. In addition, in experiment [3], the IC50 is 0.22 µM. In [6], the “apparent nH” value came to 0.99±0.22. Moreover, in [9] (desensitized/CCh-bound state), the nH is reported as 1.11 ±0.07 and the ΔG was -6.86 ± 0.048 kcal/mol. In experiment [9] (resting/α-BTx-bound state), this compound displayed a nH of 1.04 ±0.08 and a ΔG of -6.76 ± 0.048 kcal/mol.
